Measurements: ChEMBL document CHEMBL1125057, “Synthesis and antihypertensive activity of 4-(substituted-carbonylamino)-2H-1-benzopyrans” (1990)

Columns and labels:
Assay type in all cases: functional
Rattus norvegicus [1] = assay: Systolic blood pressure was measured at intervals from 1 to 6 hr in groups of six rats after oral administration of a dose of 1.0 mg/kg
Method in brief: (§1)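 Conscious spontaneously hypertensive rats of Okamoto origin, 14-24 weeks old, with systolic pressure >180 mmHg, were used in groups of six. Dosing was oral by esophageal needle as a solution or suspension in 1% w/v methylcellulose. Systolic pressure was taken by tail-cuff before dosing and at intervals up to 6 h postdose. Each determination was the mean of at least six recordings.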

Rattus norvegicus [2] = assay: Systolic blood pressure at intervals from 1 to 6 hr in groups of six rats after 0.3 mg/kg p.o. administration.; settings: route oral; method in brief: as §1
Rattus norvegicus [3] = assay: Systolic blood pressure was measured at intervals from 1 to 6 hr in groups of six rats after oral administration of a dose of 10 mg/kg; method in brief: as §1
Rattus norvegicus [4] = assay: Systolic blood pressure was measured at intervals from 1 to 6 hr in groups of six rats after oral administration of a dose of 1 mg/kg; method in brief: as §1
Rattus norvegicus [5] = assay: Systolic blood pressure was measured at intervals from 1 to 6 hr in groups of six rats after oral administration of a dose of 3 mg/kg; method in brief: as §1
Oryctolagus cuniculus = species: Oryctolagus cuniculus; assay: Increase in rubidium-86 efflux in rabbit isolated mesenteric artery over basal rate
Method in brief: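 Segments (10-20 mg wet weight) of New Zealand White rabbit mesenteric artery were held 30 min in aerated (19:1 O2-CO2) HEPES buffer, pH 7.4, at 37 °C. They were loaded with 100-200 µCi rubidium-86 over 90 min, then moved every 3 min through label-free buffer. Compound at 1 × 10^-5 M was present over min 30-48. Efflux was counted by liquid scintillation. Value is the maximum rate coefficient over min 30-45 as a percentage of basal (mean over min 21-30), ± standard error.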

Rattus norvegicus [6] = assay: Systolic blood pressure was measured at intervals from 1 to 6 hr in groups of six rats after oral administration of a dose of 10.0 mg/kg; method in brief: as §1
Rattus norvegicus [7] = assay: Systolic blood pressure was measured at intervals from 1 to 6 h in groups of six rats after oral administration of a dose of 1 mg/kg; method in brief: as §1
Rattus norvegicus [8] = assay: Systolic blood pressure was measured at intervals from 1 to 6 hr in groups of six rats after oral administration of a dose of 0.1 mg/kg; method in brief: as §1

Compound: CC1(C)Oc2ccc(C#N)cc2C(NC(=O)c2ccoc2)[C@@H]1O (some centres not stated)
- Decrease in blood pressure (Rattus norvegicus [1]): 35%
- Decrease in blood pressure (Rattus norvegicus [2]): 19%

Compound: CC1(C)Oc2ccc(C#N)cc2C(NC=O)[C@@H]1O (some centres not stated)
- Decrease in blood pressure (Rattus norvegicus [3]): 26%
- Decrease in blood pressure (Rattus norvegicus [4]): 10%

Compound: CC1(C)Oc2ccc(C#N)cc2C(NC(=O)Nc2ccccc2)[C@@H]1O (some centres not stated)
- Decrease in blood pressure (Rattus norvegicus [3]): 13%

Compound: CC1(C)Oc2ccc(C#N)cc2C(NC(=O)c2ccccc2)[C@@H]1O (some centres not stated)
- Decrease in blood pressure (Rattus norvegicus [1]): 41%
- Decrease in blood pressure (Rattus norvegicus [2]): 16%

Compound: CC(N/C(=N\C#N)Nc1ccncc1)C(C)(C)C (configuration not stated) [PINACIDIL ANHYDROUS]
- Decrease in blood pressure (Rattus norvegicus [5]): 39%
- Increase (Oryctolagus cuniculus): 72%
- Decrease in blood pressure (Rattus norvegicus [4]): 11%

Compound: CC(C)(C)NC(=O)NC1c2cc(C#N)ccc2OC(C)(C)[C@H]1O (some centres not stated)
- Decrease in blood pressure (Rattus norvegicus [3]): 8%

Compound: CCCCC(=O)NC1c2cc(C#N)ccc2OC(C)(C)[C@H]1O (some centres not stated)
- Decrease in blood pressure (Rattus norvegicus [3]): 64%
- Decrease in blood pressure (Rattus norvegicus [5]): 18%

Compound: CCC(=O)NC1c2cc(C#N)ccc2OC(C)(C)[C@H]1O (some centres not stated)
- Decrease in blood pressure (Rattus norvegicus [1]): 29%
- Decrease in blood pressure (Rattus norvegicus [2]): 10%

Compound: CC(=O)NC1c2ccccc2OC(C)(C)[C@H]1O (some centres not stated)
- Decrease in blood pressure (Rattus norvegicus [3]): 13%

Compound: CC1(C)Oc2ccc(C#N)cc2C(NC(=O)CCl)[C@@H]1O (some centres not stated)
- Decrease in blood pressure (Rattus norvegicus [3]): 28%

Compound: CC(=O)NC1CC(C)(C)Oc2ccc(C#N)cc21 (configuration not stated)
- Decrease in blood pressure (Rattus norvegicus [1]): 44%
- Decrease in blood pressure (Rattus norvegicus [2]): 18%

Compound: COCC(=O)NC1c2cc(C#N)ccc2OC(C)(C)[C@H]1O (some centres not stated)
- Decrease in blood pressure (Rattus norvegicus [1]): 32%
- Decrease in blood pressure (Rattus norvegicus [2]): 16%

Compound: CCCN(C(C)=O)C1c2cc(C#N)ccc2OC(C)(C)[C@H]1O (some centres not stated)
- Decrease in blood pressure (Rattus norvegicus [5]): 58%
- Decrease in blood pressure (Rattus norvegicus [4]): 24%

Compound: CCCCNC(=O)NC1c2cc(C#N)ccc2OC(C)(C)[C@H]1O (some centres not stated)
- Decrease in blood pressure (Rattus norvegicus [3]): 29%
- Decrease in blood pressure (Rattus norvegicus [4]): 11%

Compound: CCOC(=O)NC1c2cc(C#N)ccc2OC(C)(C)[C@H]1O (some centres not stated)
- Decrease in blood pressure (Rattus norvegicus [6]): 54%
- Decrease in blood pressure (Rattus norvegicus [5]): 22%
- Decrease in blood pressure (Rattus norvegicus [4]): 13%

Compound: CC(=O)NC1c2cc(C#N)ccc2OC(C)(C)[C@H]1OC(C)=O (some centres not stated)
- Decrease in blood pressure (Rattus norvegicus [7]): 61%
- Decrease in blood pressure (Rattus norvegicus [8]): 9%
- Decrease in blood pressure (Rattus norvegicus [2]): 34%

Compound: CC(=O)NC1c2cc(C(C)=O)ccc2OC(C)(C)[C@H]1O (some centres not stated)
- Decrease in blood pressure (Rattus norvegicus [8]): 20%
- Increase (Oryctolagus cuniculus): 38%
- Decrease in blood pressure (Rattus norvegicus [1]): 61%
- Decrease in blood pressure (Rattus norvegicus [2]): 23%

Compound: CC1(C)Oc2ccc(C#N)cc2C(NC(=O)c2ccccn2)[C@@H]1O (some centres not stated)
- Decrease in blood pressure (Rattus norvegicus [8]): 22%
- Increase (Oryctolagus cuniculus): 53%
- Decrease in blood pressure (Rattus norvegicus [2]): 36%

Compound: CC1(C)Oc2ccc(C#N)cc2C(NC(N)=O)[C@@H]1O (some centres not stated)
- Decrease in blood pressure (Rattus norvegicus [6]): 56%
- Decrease in blood pressure (Rattus norvegicus [5]): 46%
- Decrease in blood pressure (Rattus norvegicus [4]): 18%

Compound: CC(=O)NC1c2cc(C#N)c([N+](=O)[O-])cc2OC(C)(C)[C@H]1O (some centres not stated)
- Decrease in blood pressure (Rattus norvegicus [8]): 26%
- Decrease in blood pressure (Rattus norvegicus [2]): 46%

Compound: CC1(C)Oc2ccc(C#N)cc2C(NC(=O)c2cccnc2)[C@@H]1O (some centres not stated)
- Decrease in blood pressure (Rattus norvegicus [1]): 43%
- Decrease in blood pressure (Rattus norvegicus [2]): 27%

Compound: CC1(C)Oc2ccc(C#N)cc2C(NC(=O)c2ccco2)[C@@H]1O (some centres not stated)
- Decrease in blood pressure (Rattus norvegicus [1]): 54%
- Decrease in blood pressure (Rattus norvegicus [2]): 11%

Compound: CC(=S)NC1c2cc(C#N)ccc2OC(C)(C)[C@H]1O (some centres not stated)
- Decrease in blood pressure (Rattus norvegicus [1]): 53%
- Decrease in blood pressure (Rattus norvegicus [2]): 26%

Compound: CC(=O)Nc1cc2c(cc1[N+](=O)[O-])OC(C)(C)[C@@H](O)C2NC(C)=O (some centres not stated)
- Decrease in blood pressure (Rattus norvegicus [5]): 16%

Compound: C/N=C(/S)NC1c2cc(C#N)ccc2OC(C)(C)[C@H]1O (some centres not stated)
- Decrease in blood pressure (Rattus norvegicus [6]): 50%
- Decrease in blood pressure (Rattus norvegicus [5]): 33%
- Decrease in blood pressure (Rattus norvegicus [4]): 16%

Compound: CC(=O)NC1c2cc(Cl)ccc2OC(C)(C)[C@H]1O (some centres not stated)
- Decrease in blood pressure (Rattus norvegicus [3]): 34%
- Decrease in blood pressure (Rattus norvegicus [4]): 8%

Compound: CC1(C)Oc2ccc(C#N)cc2C(NC(=O)c2ccc[nH]2)[C@@H]1O (some centres not stated)
- Decrease in blood pressure (Rattus norvegicus [1]): 50%
- Decrease in blood pressure (Rattus norvegicus [2]): 12%

Compound: CC(=O)NC1c2cc(C#N)ccc2OC(C)(C)[C@H]1O (some centres not stated)
- Decrease in blood pressure (Rattus norvegicus [8]): 18%
- Increase (Oryctolagus cuniculus): 59%
- Decrease in blood pressure (Rattus norvegicus [1]): 67%
- Decrease in blood pressure (Rattus norvegicus [2]): 47%

Compound: CC(=O)NC1c2cc(Br)c([N+](=O)[O-])cc2OC(C)(C)[C@H]1O (some centres not stated)
- Decrease in blood pressure (Rattus norvegicus [1]): 51%
- Decrease in blood pressure (Rattus norvegicus [2]): 25%

Compound: CC1(C)Oc2ccc(C#N)cc2C(NC(=O)c2ccc3ccccc3c2)[C@@H]1O (some centres not stated)
- Decrease in blood pressure (Rattus norvegicus [3]): 35%
- Increase (Oryctolagus cuniculus): 17%
- Decrease in blood pressure (Rattus norvegicus [4]): 6%

Compound: CC1(C)Oc2ccc(C#N)cc2C(N2CCCC2=O)C1O (configuration not stated) [CROMAKALIM]
- Decrease in blood pressure (Rattus norvegicus [8]): 13%
- Increase (Oryctolagus cuniculus): 110%
- Decrease in blood pressure (Rattus norvegicus [1]): 47%
- Decrease in blood pressure (Rattus norvegicus [2]): 39%

Compound: CC(=O)N(C)C1c2cc(C#N)ccc2OC(C)(C)[C@H]1O (some centres not stated)
- Decrease in blood pressure (Rattus norvegicus [1]): 31%
- Decrease in blood pressure (Rattus norvegicus [2]): 11%

Compound: CNCC(=O)NC1c2cc(C#N)ccc2OC(C)(C)[C@H]1O (some centres not stated)
- Decrease in blood pressure (Rattus norvegicus [3]): 15%

Compound: CC(=O)Nc1cc2c(cc1[N+](=O)[O-])C(NC(C)=O)[C@H](O)C(C)(C)O2 (some centres not stated)
- Decrease in blood pressure (Rattus norvegicus [8]): 9%
- Decrease in blood pressure (Rattus norvegicus [2]): 38%

Compound: CC1(C)Oc2ccc(C#N)cc2C(NC(=O)c2c[nH]c3ccccc23)[C@@H]1O (some centres not stated)
- Decrease in blood pressure (Rattus norvegicus [3]): 13%

Compound: CCOC(=O)C(=O)NC1c2cc(C#N)ccc2OC(C)(C)[C@H]1O (some centres not stated)
- Decrease in blood pressure (Rattus norvegicus [3]): 12%

Compound: CC1(C)Oc2ccc(C#N)cc2C(NC(=O)NC(=O)C(Cl)(Cl)Cl)[C@@H]1O (some centres not stated)
- Decrease in blood pressure (Rattus norvegicus [3]): 28%
- Decrease in blood pressure (Rattus norvegicus [4]): 13%

Compound: CCN(C(C)=O)C1c2cc(C#N)ccc2OC(C)(C)[C@H]1O (some centres not stated)
- Decrease in blood pressure (Rattus norvegicus [1]): 22%
- Decrease in blood pressure (Rattus norvegicus [2]): 14%

Compound: CC(=O)NC1=CC(C)(C)Oc2ccc(C#N)cc21
- Decrease in blood pressure (Rattus norvegicus [5]): 52%
- Decrease in blood pressure (Rattus norvegicus [4]): 20%

Compound: CNC(=O)NC1c2cc(C#N)ccc2OC(C)(C)[C@H]1O (some centres not stated)
- Decrease in blood pressure (Rattus norvegicus [8]): 14%
- Increase (Oryctolagus cuniculus): 63%
- Decrease in blood pressure (Rattus norvegicus [1]): 61%
- Decrease in blood pressure (Rattus norvegicus [2]): 31%
